Experimental data from ChEMBL document CHEMBL3526104 (Drug Metab Dispos, 2011).

How the values were obtained:
[1] = Lipophilicity, log P of the compound; format: physicochemical; settings: octanol/water
[2] = Tmax in healthy human at 100 mg, po administered as single dose on day 4 and cotreated with ketoconazole at 400 mg, po qd on day 1 to 7; format: ADME, organism-based; parameters: dosed compound name Casopitant; settings: in vivo
Cytochrome P450 3A4 [3] = target: T1, Cytochrome P450 3A4 (Homo sapiens, UniProt P08684); test: Drug metabolism in human liver microsomes assessed as CYP3A4-mediated GSK525060 formation at 5 to 20 uM up to 30 mins by HPLC-MS/MS method; format: ADME; settings: 0.5 h
T1 sequence (P08684 whole entry): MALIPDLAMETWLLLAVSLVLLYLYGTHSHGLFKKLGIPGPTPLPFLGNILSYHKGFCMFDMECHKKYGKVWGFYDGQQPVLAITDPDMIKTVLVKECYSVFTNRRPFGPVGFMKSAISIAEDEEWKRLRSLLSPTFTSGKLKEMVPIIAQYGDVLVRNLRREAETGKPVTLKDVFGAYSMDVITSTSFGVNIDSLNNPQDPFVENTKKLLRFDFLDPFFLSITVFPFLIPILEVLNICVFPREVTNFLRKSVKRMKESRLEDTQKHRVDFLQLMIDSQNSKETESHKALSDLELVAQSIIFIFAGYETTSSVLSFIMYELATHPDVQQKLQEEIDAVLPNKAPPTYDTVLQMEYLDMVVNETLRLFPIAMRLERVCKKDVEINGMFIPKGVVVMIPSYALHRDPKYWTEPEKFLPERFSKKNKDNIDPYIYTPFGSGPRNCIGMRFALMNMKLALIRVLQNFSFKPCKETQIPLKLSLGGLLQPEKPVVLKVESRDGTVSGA
Summary of the method: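 Pooled human liver microsomes in 50 mM phosphate buffer, pH 7.4, with an NADPH-generating system. […] GSK525060 measured by HPLC-MS/MS.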

[4] = Tmax in healthy human at 150 mg, po administered as single dose on day 8 and cotreated with rifampin at 600 mg, po qd on day 1 to 9; format: ADME, organism-based; parameters: dosed compound name Casopitant; settings: in vivo
[5] = Half life in healthy human at 150 mg, po administered as single dose; format: ADME, organism-based; parameters: dosed compound name Casopitant; settings: in vivo
[6] = Dissociation constant, pKa of the compound; format: physicochemical
[7] = Cmax in healthy human at 150 mg, po administered as single dose on day 8 and cotreated with rifampin at 600 mg, po qd on day 1 to 9; format: ADME, organism-based; settings: in vivo
Homo sapiens [8] = test: Cmax in healthy human assessed as fold change at 100 mg, po in presence of 400 mg ketoconazole; format: ADME, organism-based; parameters: dosed compound name Casopitant; settings: in vivo
Summary of the method: (§1)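 Open-label study, healthy subjects (n=12 enrolled; 13 per treatment in table): single oral 100 mg dose given alone on Day 1, then with oral ketoconazole 400 mg once daily for 7 days, co-dosed on Day 4 of ketoconazole. Plasma parent drug measured by validated HPLC-MS/MS at selected time points; ratios from geometric means of AUC(0-t) and Cmax, 90% CI.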

[9] = Tmax in healthy human at 100 mg, po administered as single dose; format: ADME, organism-based; parameters: dosed compound name Casopitant; settings: in vivo
[10] = Half life in healthy human at 150 mg, po administered as single dose on day 8 and cotreated with rifampin at 600 mg, po qd on day 1 to 9; format: ADME, organism-based; parameters: dosed compound name Casopitant; settings: in vivo
Homo sapiens [11] = test: Cmax in healthy human assessed as fold change at 150 mg, po in presence of 600 mg rifampin; format: ADME, organism-based; parameters: dosed compound name Casopitant; settings: in vivo
Summary of the method: (§2)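 Open-label study, 12 healthy subjects: single oral 150 mg dose alone on Day 1, then with oral rifampin 600 mg once daily (study Days 9-17), co-dosed on Day 16. Plasma parent drug measured by validated HPLC-MS/MS at selected time points; fold change from geometric means of AUC(0-t) and Cmax, 90% CI.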

Liver microsome = test: Intrinsic clearance in human liver microsomes assessed per mg protein; format: ADME
Summary of the method: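 CLint derived from Km and Vmax of GSK525060 formation in human liver microsomes. […] Metabolite measured by HPLC-MS/MS; Michaelis-Menten fit by non-linear regression.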

[12] = Unbound fraction in human gut; format: ADME, tissue-based; parameters: dosed compound name Casopitant
Cytochrome P450 3A4 [13] = target: T1, Cytochrome P450 3A4; test: Drug metabolism assessed as human recombinant CYP3A4-mediated GSK525060 formation at 10 uM after 30 mins by HPLC-MS/MS method; format: ADME; settings: recombinant enzyme, 0.5 h
Summary of the method: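 Recombinant human CYP3A4 in 50 mM phosphate buffer, pH 7.4, with an NADPH-generating system. […] GSK525060 formation quantified by HPLC-MS/MS.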

[14] = Cmax in healthy human at 150 mg, po administered as single dose; format: ADME, organism-based; settings: in vivo
Homo sapiens [15] = test: AUC in healthy human assessed as fold change at 150 mg, po in presence of 600 mg rifampin; format: ADME, organism-based, Plasma; parameters: dosed compound name Casopitant; settings: in vivo; summary of the method: as §2
Cytochrome P450 3A4 [16] = target: T1, Cytochrome P450 3A4; test: Fraction of drug metabolized assessed as human CYP3A4-mediated drug metabolism; format: ADME; settings: recombinant enzyme
Homo sapiens [17] = test: AUC in healthy human assessed as fold change at 100 mg, po in presence of 400 mg ketoconazole; format: ADME, organism-based, Plasma; parameters: dosed compound name Casopitant; settings: in vivo; summary of the method: as §1
[18] = AUC (0 to t) in healthy human at 100 mg, po administered as single dose; format: ADME, organism-based; parameters: dosed compound name Casopitant; settings: plasma
[19] = Tmax in healthy human at 150 mg, po administered as single dose; format: ADME, organism-based; parameters: dosed compound name Casopitant; settings: in vivo
CYP3A4 = CYP3A4 (Homo sapiens, UniProt P08684); test: Metabolism dependent inactivation of CYP3A4 in human liver microsomes pretreated with compound in presence of midazolam substrate and NADPH by HPLC-MS/MS method relative to untreated control; settings: probe midazolam
Chain of CYP3A4 (P08684 whole entry): as above

[20] = Unbound fraction in human plasma; format: ADME, cell-free
[21] = AUC (0 to t) in healthy human at 150 mg, po administered as single dose on day 8 and cotreated with rifampin at 600 mg, po qd on day 1 to 9; format: ADME, organism-based; parameters: dosed compound name Casopitant; settings: plasma
[22] = Volume of distribution at steady state in human; format: ADME, organism-based; parameters: dosed compound name Casopitant; settings: in vivo, read-out: Vdss
[23] = AUC (0 to t) in healthy human at 150 mg, po administered as single dose; format: ADME, organism-based; parameters: dosed compound name Casopitant; settings: plasma
[24] = AUC (0 to t) in healthy human at 100 mg, po administered as single dose on day 4 and cotreated with ketoconazole at 400 mg, po qd on day 1 to 7; format: ADME, organism-based; parameters: dosed compound name Casopitant; settings: plasma
[25] = Cmax in healthy human at 100 mg, po administered as single dose; format: ADME, organism-based; settings: in vivo
[26] = Cmax in healthy human at 100 mg, po administered as single dose on day 4 and cotreated with ketoconazole at 400 mg, po qd on day 1 to 7; format: ADME, organism-based; settings: in vivo
Homo sapiens [27] = test: AUC (0 to infinity) in healthy human assessed as fold change in presence of casopitant 30 mg, po once daily administered for 14 days; format: ADME, organism-based, Plasma; settings: in vivo, 336 h
Homo sapiens [28] = test: AUC (0 to infinity) in healthy human assessed as fold change in presence of casopitant 30 mg, po once daily administered for 3 days; format: ADME, organism-based, Plasma; settings: in vivo, 72 h
Homo sapiens [29] = test: AUC (0 to infinity) in healthy human assessed as fold change in presence of casopitant 120 mg, po once daily administered for 14 days; format: ADME, organism-based, Plasma; settings: in vivo, 336 h
Homo sapiens [30] = test: AUC (0 to infinity) in healthy human assessed as fold change in presence of casopitant 120 mg, po once daily administered for 3 days; format: ADME, organism-based, Plasma; settings: in vivo, 72 h

SMILES: CC(=O)N1CCN([C@H]2CCN(C(=O)N(C)[C@H](C)c3cc(C(F)(F)F)cc(C(F)(F)F)c3)[C@@H](c3ccc(F)cc3C)C2)CC1 [CASOPITANT]
- logP [1]: 5.6
- Tmax [2]: 2 h
- Drug metabolism (Cytochrome P450 3A4 [3]): metabolite_detected
- Tmax [4]: 1 h
- half-life [5]: 19.2 h
- pKa [6]: 6.3
- Cmax [7]: 93.2 ng/mL
- fold change (FC) (Homo sapiens [8]): 2.71
- Tmax [9]: 1 h
- half-life [10]: 6.45 h
- fold change (FC) (Homo sapiens [11]): 0.11
- CLint (Liver microsome): 25 µL/min/mg
- fraction unbound [12]: 1
- Drug metabolism (Cytochrome P450 3A4 [13]): metabolite_detected
- Cmax [14]: 847 ng/mL
- fold change (FC) (Homo sapiens [15]): 0.04
- Fm (Cytochrome P450 3A4 [16]): 1
- fold change (FC) (Homo sapiens [17]): 12.1
- AUC(0-t) [18]: 2590 ng·h/mL
- Tmax [19]: 1.25 h
- KI (CYP3A4): 3.1 µM
- fraction unbound [20]: 0.005
- AUC(0-t) [21]: 273 ng·h/mL
- Vd [22]: 2.58 L/kg
- AUC(0-t) [23]: 6570 ng·h/mL
- AUC(0-t) [24]: 31200 ng·h/mL
- Cmax [25]: 457 ng/mL
- Cmax [26]: 1250 ng/mL

SMILES: Cc1ncc2n1-c1ccc(Cl)cc1C(c1ccccc1F)=NC2 [MIDAZOLAM]
- fold change (FC) (Homo sapiens [27]): 1.76
- fold change (FC) (Homo sapiens [28]): 2.02
- fold change (FC) (Homo sapiens [29]): 3.49
- fold change (FC) (Homo sapiens [30]): 2.67

SMILES: COC(=O)C1=C(C)NC(C)=C(C(=O)OC)C1c1ccccc1[N+](=O)[O-] [NIFEDIPINE]
- fold change (FC) (Homo sapiens [27]): 1.61
- fold change (FC) (Homo sapiens [28]): 1.56
- fold change (FC) (Homo sapiens [29]): 1.42
- fold change (FC) (Homo sapiens [30]): 1.77
